Source: ChEMBL document CHEMBL2407008, “Synthesis and biological evaluation of a new series of highly functionalized 7'-homo-anhydrovinblastine derivatives” (J Med Chem, 2013)
Activity calls are given as the source filed them. The calls are words filed in the database; no cut-off is given here.

Assays:
[1] = Cytotoxicity against human U87MG cells after 72 hrs by resazurin assay; assay type: functional, cell-based, U-87MG ATCC; details: U-87 MG
In short: (§1)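 Cells were seeded at 2.5 × 10^3/well, cultured 24 h, then given compound in DMSO (<0.1%) at several concentrations for 72 h. Media: RPMI 1640/10% FCS for K562 and HCT116; DMEM/10% FCS for U87-MG; EGM2 with growth factors and 2% FCS for HUVEC. Resazurin was added for 1.5 h and fluorescence read (ex 560/em 590 nm). IC50 is the 50% fluorescence drop versus untreated cells. Run in triplicate.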

HUVEC = experiment: Cytotoxicity against HUVEC after 72 hrs by resazurin assay; assay type: cell-based; details: Homo sapiens; in short: as §1
K562 [2] = experiment: Cytotoxicity against human K562 cells after 72 hrs by resazurin assay; assay type: functional, cell-based; details: K562, 72 h; in short: as §1
HCT-116 = experiment: Cytotoxicity against human HCT116 cells after 72 hrs by resazurin assay; assay type: functional, cell-based; details: HCT-116, 72 h; in short: as §1
[3] = Inhibition of sheep brain tubulin polymerization by UV spectrophotometric analysis; design: species or system Ovis aries
In short: (§2)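 Sheep brain tubulin was mixed with compound in DMSO at 0 °C, then warmed to 37 °C. Assembly was followed as optical density at 350 nm. Maximum assembly rate was compared with a drug-free sample, and IC50 was derived from several concentrations. Vinorelbine IC50 was measured the same day on the same tubulin preparation.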

Ovis aries = species: Ovis aries; experiment: Ratio of compound IC50 to vinorelbine IC50 for sheep brain tubulin polymerization; in short: as §2
[4] = Cell cycle arrest in human U87MG cells assessed as accumulation at G2/M phase at 50 nM after 24 hrs by propidium iodide staining-based flow cytometric analysis; assay type: functional; details: U-87MG ATCC
In short: (§3)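 U87-MG glioblastoma cells grown in DMEM with 10% FCS and L-glutamine, 37 °C, 5% CO2. Exponentially growing cells were treated for 24 h at two concentrations, or with DMSO. Cells were harvested, dissociated, PBS-washed, fixed in cold 70% ethanol and kept at −20 °C overnight. Staining used propidium iodide with RNase for 30 min, followed by flow-cytometric cell-cycle profiling.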

[5] = Cell cycle arrest in human U87MG cells assessed as accumulation at G2/M phase at >50 nM after 24 hrs by propidium iodide staining-based flow cytometric analysis; assay type: functional; details: U-87MG ATCC; in short: as §3
K562 [6] = experiment: Cell cycle arrest in human K562 cells assessed as accumulation at G2/M phase at 50 nM after 24 hrs by propidium iodide staining-based flow cytometric analysis; assay type: functional
In short: (§4)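 K562 cells grown in RPMI 1640 with 10% FCS and 1% glutamine, 37 °C, 5% CO2. Exponentially growing cells were exposed for 24 h to compound at two concentrations, or to DMSO. Cells were then harvested, PBS-washed, fixed in cold 70% ethanol (30 min, +4 °C) and held at −20 °C overnight. DNA was stained with propidium iodide plus RNase for 30 min, and the profile was read by flow cytometry.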

K562 [7] = experiment: Cell cycle arrest in human K562 cells assessed as accumulation at G2/M phase at >50 nM after 24 hrs by propidium iodide staining-based flow cytometric analysis; assay type: functional; in short: as §4
K562 [8] = experiment: Cell cycle arrest in human K562 cells assessed as accumulation at G2/M phase at >10 nM after 24 hrs by propidium iodide staining-based flow cytometric analysis; assay type: functional; in short: as §4
[9] = Cell cycle arrest in human U87MG cells assessed as accumulation at G2/M phase at >5 nM after 24 hrs by propidium iodide staining-based flow cytometric analysis; assay type: functional; details: U-87MG ATCC; in short: as §3
K562 [10] = experiment: Cell cycle arrest in human K562 cells assessed as accumulation at G2/M phase at 10 nM after 24 hrs by propidium iodide staining-based flow cytometric analysis; assay type: functional; in short: as §4
[11] = Cell cycle arrest in human U87MG cells assessed as accumulation at G2/M phase at 5 nM after 24 hrs by propidium iodide staining-based flow cytometric analysis; assay type: functional; details: U-87MG ATCC; in short: as §3

IC50 [3] | Compound | IC50 [1] | IC50 (HUVEC) | IC50 (K562 [2]) | IC50 (HCT-116) | further results
6000 nM | CCC1=C[C@@H]2CN(C1)/C(C(=O)OC)=C(/C(=O)OC)Cc1c([nH]c3ccccc13)[C@@](C(=O)OC)(c1cc3c(cc1OC)N(C)[C@H]1[C@@](O)(C(=O)OC)[C@H](OC(C)=O)[C@]4(CC)C=CCN5CC[C@]31[C@@H]54)C2 | 700 nM | 100 nM | 1000 nM | 500 nM | –
> 100000 nM | CCC1=C[C@@H]2CN(C1)C[C@H](C(=O)OCc1ccccc1)Cc1c([nH]c3ccccc13)[C@@](C(=O)OC)(c1cc3c(cc1OC)N(C)[C@H]1[C@@](O)(C(=O)OC)[C@H](OC(C)=O)[C@]4(CC)C=CCN5CC[C@]31[C@@H]54)C2 | – | – | – | – | –
> 100000 nM | CCC1=C[C@@H]2CN(/C=C(/C(=O)OCc3ccccc3)Cc3c([nH]c4ccccc34)[C@@](C(=O)OC)(c3cc4c(cc3OC)N(C)[C@H]3[C@@](O)(C(=O)OC)[C@H](OC(C)=O)[C@]5(CC)C=CCN6CC[C@]43[C@@H]65)C2)C1 | – | – | – | – | –
> 100000 nM | CCOC(=O)[C@@H]1Cc2c([nH]c3ccccc23)[C@@](C(=O)OC)(c2cc3c(cc2OC)N(C)[C@H]2[C@@](O)(C(=O)OC)[C@H](OC(C)=O)[C@]4(CC)C=CCN5CC[C@]32[C@@H]54)C[C@@H]2C=C(CC)CN(C2)C1 | – | – | – | – | –
1100 nM | CCC1=C[C@@H]2CN(C1)[C@H](C(=O)NC(C)(C)C)[C@H](C(=O)OC)Cc1c([nH]c3ccccc13)[C@@](C(=O)OC)(c1cc3c(cc1OC)N(C)[C@H]1[C@@](O)(C(=O)OC)[C@H](OC(C)=O)[C@]4(CC)C=CCN5CC[C@]31[C@@H]54)C2 | 80 nM | 70 nM | 250 nM | 300 nM | Ratio IC50 (Ovis aries): 1.7
18000 nM | CCC1=C[C@@H]2CN(/C=C(/C(=O)OC)Cc3c([nH]c4ccccc34)[C@@](C(=O)OC)(c3cc4c(cc3OC)N(C)[C@H]3[C@@](O)(C(=O)OC)[C@H](OC(C)=O)[C@]5(CC)C=CCN6CC[C@]43[C@@H]65)C2)C1 | 700 nM | 250 nM | 500 nM | 500 nM | –
10400 nM | CCC1=C[C@@H]2CN(C1)/C(C(=O)NCc1ccccc1)=C(/C(=O)OC)Cc1c([nH]c3ccccc13)[C@@](C(=O)OC)(c1cc3c(cc1OC)N(C)[C@H]1[C@@](O)(C(=O)OC)[C@H](OC(C)=O)[C@]4(CC)C=CCN5CC[C@]31[C@@H]54)C2 | 10 nM | 40 nM | 80 nM | 250 nM | –
10400 nM | CCC1=C[C@@H]2CN(C1)/C(C(=O)NC(C)(C)C)=C(/C(=O)OC)Cc1c([nH]c3ccccc13)[C@@](C(=O)OC)(c1cc3c(cc1OC)N(C)[C@H]1[C@@](O)(C(=O)OC)[C@H](OC(C)=O)[C@]4(CC)C=CCN5CC[C@]31[C@@H]54)C2 | 25 nM | 25 nM | 50 nM | 60 nM | –
3700 nM | C=CCNC(=O)/C1=C(\C(=O)OC)Cc2c([nH]c3ccccc23)[C@@](C(=O)OC)(c2cc3c(cc2OC)N(C)[C@H]2[C@@](O)(C(=O)OC)[C@H](OC(C)=O)[C@]4(CC)C=CCN5CC[C@]32[C@@H]54)C[C@@H]2C=C(CC)CN1C2 | 3000 nM | 2000 nM | 1000 nM | 1800 nM | –
1600 nM | CCC1=C[C@@H]2CN(C1)/C(C(=O)NC(C)C)=C(/C(=O)OC)Cc1c([nH]c3ccccc13)[C@@](C(=O)OC)(c1cc3c(cc1OC)N(C)[C@H]1[C@@](O)(C(=O)OC)[C@H](OC(C)=O)[C@]4(CC)C=CCN5CC[C@]31[C@@H]54)C2 | 350 nM | 700 nM | 1500 nM | 2500 nM | Ratio IC50 (Ovis aries): 2
2700 nM | CCC1=C[C@@H]2CN(C1)[C@H](C(=O)NCc1ccccc1)[C@H](C(=O)OC)Cc1c([nH]c3ccccc13)[C@@](C(=O)OC)(c1cc3c(cc1OC)N(C)[C@H]1[C@@](O)(C(=O)OC)[C@H](OC(C)=O)[C@]4(CC)C=CCN5CC[C@]31[C@@H]54)C2 | 70 nM | 60 nM | 75 nM | 200 nM | –
2100 nM | CC[C@]1(O)C[C@@H]2CN(CCc3c([nH]c4ccccc34)[C@@](C(=O)OC)(c3cc4c(cc3OC)N(C)[C@H]3[C@@](O)(C(=O)OC)[C@H](OC(C)=O)[C@]5(CC)C=CCN6CC[C@]43[C@@H]65)C2)C1 [VINBLASTINE] | 1 nM | 0.8 nM | 7 nM | 3.5 nM | –
2500 nM | CCC1=C[C@@H]2CN(C1)C[C@H](C(=O)OC)Cc1c([nH]c3ccccc13)[C@@](C(=O)OC)(c1cc3c(cc1OC)N(C)[C@H]1[C@@](O)(C(=O)OC)[C@H](OC(C)=O)[C@]4(CC)C=CCN5CC[C@]31[C@@H]54)C2 | 7 nM | 8 nM | 15 nM | 18 nM | Activity [4]: Active; Activity [5]: Active; Activity (K562 [6]): Active; Activity (K562 [7]): Active
500 nM | CCC1=C[C@@H]2CN(C1)[C@H](C(=O)NC(C)C)[C@H](C(=O)OC)Cc1c([nH]c3ccccc13)[C@@](C(=O)OC)(c1cc3c(cc1OC)N(C)[C@H]1[C@@](O)(C(=O)OC)[C@H](OC(C)=O)[C@]4(CC)C=CCN5CC[C@]31[C@@H]54)C2 | 20 nM | 150 nM | 60 nM | 100 nM | Ratio IC50 (Ovis aries): 0.6
700 nM | CCC1=C[C@@H]2CN(C1)Cc1c([nH]c3ccccc13)[C@@](C(=O)OC)(c1cc3c(cc1OC)N(C)[C@H]1[C@@](O)(C(=O)OC)[C@H](OC(C)=O)[C@]4(CC)C=CCN5CC[C@]31[C@@H]54)C2 [VINORELBINE] | 2 nM | 2 nM | 20 nM | 35 nM | –
8600 nM | CCC1=C[C@@H]2CN(C1)[C@H](C(=O)OC)[C@H](C(=O)OC)Cc1c([nH]c3ccccc13)[C@@](C(=O)OC)(c1cc3c(cc1OC)N(C)[C@H]1[C@@](O)(C(=O)OC)[C@H](OC(C)=O)[C@]4(CC)C=CCN5CC[C@]31[C@@H]54)C2 | 1.5 nM | 2.5 nM | 5 nM | 6 nM | Activity (K562 [8]): Active; Activity [9]: Active; Activity (K562 [10]): Active; Activity [11]: Active
4900 nM | C=CCNC(=O)[C@@H]1[C@H](C(=O)OC)Cc2c([nH]c3ccccc23)[C@@](C(=O)OC)(c2cc3c(cc2OC)N(C)[C@H]2[C@@](O)(C(=O)OC)[C@H](OC(C)=O)[C@]4(CC)C=CCN5CC[C@]32[C@@H]54)C[C@@H]2C=C(CC)CN1C2 | 10 nM | 25 nM | 50 nM | 45 nM | –
> 100000 nM | CCOC(=O)/C1=C/N2CC(CC)=C[C@H](C2)C[C@](C(=O)OC)(c2cc3c(cc2OC)N(C)[C@H]2[C@@](O)(C(=O)OC)[C@H](OC(C)=O)[C@]4(CC)C=CCN5CC[C@]32[C@@H]54)c2[nH]c3ccccc3c2C1 | – | – | – | – | –
